Screens: PubChem BioAssay, several laboratories
This is a sample that favours compounds with a hit; in the whole collection about 5.7% have one here.
Mdm2 MdmX PPI: inhibitors of human Mdm2-MdmX association, primary screen, cell-based, luminescence, split luciferase, SaOS-2, uHTS | Protein Mdm4 (Homo sapiens) + E3 ubiquitin-protein ligase Mdm2 (Homo sapiens), … | SaOS-2 split-luciferase Mdm2/MdmX complementation | inhibition, % at 8 µM | 330,000 tested, 3% active | AID 485346, 2010;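 active = inhibition of at least 50% at 8 µM in the primary screen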
Target sequence (O15151 whole entry, looked up): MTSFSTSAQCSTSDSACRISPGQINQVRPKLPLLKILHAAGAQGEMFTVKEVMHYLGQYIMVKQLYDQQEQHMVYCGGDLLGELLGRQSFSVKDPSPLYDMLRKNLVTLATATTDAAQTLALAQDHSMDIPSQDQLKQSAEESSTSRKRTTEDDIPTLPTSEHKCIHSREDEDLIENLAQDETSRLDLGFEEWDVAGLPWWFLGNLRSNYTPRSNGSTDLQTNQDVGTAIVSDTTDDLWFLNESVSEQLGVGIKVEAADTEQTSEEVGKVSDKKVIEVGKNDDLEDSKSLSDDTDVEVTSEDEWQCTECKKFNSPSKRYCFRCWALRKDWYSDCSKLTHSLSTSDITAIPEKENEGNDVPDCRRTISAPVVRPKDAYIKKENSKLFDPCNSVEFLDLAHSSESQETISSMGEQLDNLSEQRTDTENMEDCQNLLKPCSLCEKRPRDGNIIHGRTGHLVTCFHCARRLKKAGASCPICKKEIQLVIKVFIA
Target sequence (Q00987 whole entry, looked up): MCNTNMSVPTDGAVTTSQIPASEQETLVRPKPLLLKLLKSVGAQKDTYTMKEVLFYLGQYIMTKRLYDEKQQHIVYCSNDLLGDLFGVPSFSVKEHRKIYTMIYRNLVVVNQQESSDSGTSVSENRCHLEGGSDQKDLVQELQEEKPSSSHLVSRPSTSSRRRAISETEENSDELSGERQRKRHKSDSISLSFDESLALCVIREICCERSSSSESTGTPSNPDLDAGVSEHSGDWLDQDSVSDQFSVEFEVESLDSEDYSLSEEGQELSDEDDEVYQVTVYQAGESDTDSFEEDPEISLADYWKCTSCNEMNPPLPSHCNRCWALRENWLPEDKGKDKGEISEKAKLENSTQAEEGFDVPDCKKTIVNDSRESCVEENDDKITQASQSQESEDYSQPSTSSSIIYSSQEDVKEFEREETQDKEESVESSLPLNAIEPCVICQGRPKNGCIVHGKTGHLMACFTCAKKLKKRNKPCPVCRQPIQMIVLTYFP
CSC inhib: cancer stem cell viability inhibitors, primary screen, luminescence. cancer stem cell-like cells viability. inhibition, % at 7.5 µM. 300,000 tested, 1.1% active. AID 2717, 2010; in the data active = inhibition above about 75%; inconclusive = no clear call, values can overlap the other calls; tested in HMLE shEcad cells
Beta apoptosis: inhibitors of cytokine-induced beta cell apoptosis, primary screen, luminescence; protection from apoptosis, % (no concentration beside the values); INS-1E cytokine-induced death, ATP luminescence, 48 h; percent of positive-control rescue, neutral wells zero; 300,000 tested, 0.8% active; AID 435005, 2010;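 active = Every replicate reaches about 75%, or at least half do and their mean reaches it too, limit read from the data; inconclusive = At least half of replicates reach the limit but their mean does not; inactive = Under half of replicates reach the limit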;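 note: 0% = cytokine-treated negative control wells and 100% = positive control rescue; higher means more ATP so stronger rescue from cytokine killing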
T cruzi inh: inhibitors of intracellular T. cruzi growth, primary screen, luminescence, NIH3T3 host cells | T. cruzi beta-gal in NIH3T3, 90 h | inhibition, % (test concentration not listed) | 300,000 tested, 1.4% active | AID 1885, 2009;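 active = mean inhibition across valid replicates above about 55%, limit read from the data; inconclusive = mean below that limit but half or more replicates reach it; inactive = mean below it, under half of replicates reach it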;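 note: signal also drops with host cell toxicity which is not excluded here; 0% = plate median of DMSO wells and 100% = zero luminescence signal; higher percent means less beta-gal luminescence so fewer parasites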
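System – NIH/3T3 host cells with β-galactosidase reporter T. cruzi · Doses – single 50 nL compound addition per well in DMSO · Reagent – 5000 T. cruzi trypomastigotes/well · Medium – Low-serum DMEM with 2% FBS · Timing – ≥90 h infection period, 3 h prior cell attachment · Evaluation – parasite load inhibition, % · Technique – GalScreen luminescence, 60 min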
Calb FLC: C. albicans growth inhibition with fluconazole, primary screen, CaCi-2 strain, Alamar Blue fluorescence; C. albicans CaCi-2 (fluconazole-resistant clinical isolate) + fluconazole, 48 h; growth inhibition, % (concentration not given with the values); 300,000 tested, 0.57% active; AID 1979, 2009;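 active = growth inhibition above about 58% in most replicates, limit read from the data, passing the limit was not always enough; inconclusive = exactly half the replicates above a set limit; inactive = most replicates below a set limit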;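 note: all wells also contain fluconazole at 8 µg/ml as a sub-toxic cotreatment; 0% = median of DMSO wells and 100% = median of geldanamycin control wells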
SKKanGAS inh: S. pyogenes SKKanGAS growth inhibitors in kanamycin, primary screen, streptokinase expression inhibitor project, SKKanGAS strain, BacTiter-Glo luminescence; AID 1662, 2009; 300,000 tested, 1.3% active; inhibition, % at 7.5 µM; 6 h;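 active = mean replicate score, as percent of positive control median, at least 50; inconclusive = mean below 50 but one replicate at or above 50; inactive = mean and every replicate below 50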;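 note: strain carries kanamycin resistance gene driven by streptokinase promoter and grows in 40 µg/ml kanamycin; loss of luminescence reflects streptokinase promoter inhibition or plain growth inhibition; 0% = median of DMSO wells and 100% = positive control at its reference dose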
Mdm2-MdmX conf: Mdm2-MdmX complex disruptors, retested hits, confirmation, luminescence, single concentration | shares compounds with Mdm2 MdmX PPI | Mdm2-MdmX binding, luminescent assay | inhibition, % at 8 µM | 10,000 tested, 55% active; in the data active = inhibition above about 40%
FLuc counter: full-length luciferase signal inhibition, confirmation, counter-screen for Mdm2/MdmX interaction inhibitor project, cell-based, single concentration, SaOS-2; 6,200 tested, 77% active; shares compounds with Mdm2 MdmX PPI; SaOS-2 full-length luciferase counterscreen, luminescence; inhibition, % at 8 µM; AID 504607, 2011;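 active = mean inhibition at 8 µM reaching about 37%, which flags the compound as non-specific, limit read from the data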;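 note: p53-null SaOS-2 cells with luciferase driven by a doxycycline-inducible promoter; compound on cells about two nights before reading with doxycycline added after day one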
Numbers without * were called inactive; ? = inconclusive; . = no result shown.

SMILES | Mdm2 MdmX PPI | CSC inhib | Beta apoptosis | T cruzi inh | Calb FLC | SKKanGAS inh | Mdm2-MdmX conf | FLuc counter
CCCCCCCCCCn1c2c(c(=N)c3c1CCC3)CCC2 | 98.0* | 91.4* | 118.1* | 68.4* | 107.4* | ? | 94.9* | 5.5
CCn1c(=O)cc(SCC(=O)N2CCN(c3ccccc3OC)CC2)c2ccccc21 | 62.2* | . | -11.0 | 9.3 | -5.0 | 3.9 | 37.4 | .
Cc1ccc(CNC(=O)c2ccc(N3CCC4(CC3)CC(c3ccccc3)=NO4)c(NC(=O)c3ccccc3)c2)cc1 | 20.6 | -9.9 | 14.9 | 10.8 | -2.9 | 17.9 | . | .
COCCn1c(SCC(=O)Nc2cccc(F)c2)nc2c([nH]c3ccccc32)c1=O | 88.1* | 3.2 | 22.8 | -21.6 | . | -2.1 | 65.8* | 46.6*
Cc1nc(N2CCN(C(=O)c3cnccn3)CC2)c2c3c(sc2n1)CC(C(C)(C)C)CC3 (stereo not drawn) | 70.1* | . | 1.8 | 7.5 | 1.5 | 4.8 | 33.5 | .
CCC(C)n1c(=O)c(C(=O)Nc2ccccc2S(N)(=O)=O)c(O)c2ccccc21 (stereo not drawn) | 57.1* | -1.7 | -3.2 | -4.3 | -0.5 | 41.7 | 55.5* | 30.8
COc1ccc(CNC(=O)C(c2ccc(C)cc2)N(Cc2cccs2)C(=O)c2ccc3c(c2)OCCO3)cc1 (stereo not drawn) | 75.1* | 14.7 | 4.3 | 13.9 | 1.5 | 1.7 | 75.1* | 60.3*
CCc1ccc(/C=C(\C)C(=O)c2c(C)cc(C)[nH]c2=O)cc1 | -18.1 | -6.2 | -4.4 | -2.8 | 4.7 | 3.1 | . | .
CCOC(=O)N1CCN(C(=O)c2cc(-c3ccc(OCC)cc3)nc3ccccc23)CC1 | 19.4 | . | 10.7 | -16.8 | -25.1 | 7.6 | . | .
Cn1nc(CC(=O)Nc2ncc(Br)s2)c2ccccc2c1=O | 59.1* | 20.3 | 7.2 | -13.7 | 10.2 | 2.6 | 24.9 | .
Clc1ccc(/C=N\Nc2ccccc2)cc1 | -2.4 | 7.6 | -12.6 | 14.5 | -0.9 | 6.6 | . | .
COC(=O)C1=C(C)N(Cc2ccccc2)C(=NCc2cccc(Cl)c2)N[C@H]1c1ccccc1 | 88.7* | 122.2* | 9.5 | . | . | . | 34.0 | .
COc1cc(/C=C2\CCC/C(=C\c3ccc(O)c(OC)c3)C2=O)ccc1O | 100.3* | 100.4* | -24.3 | -9.6 | -7.3 | 64.6* | 88.9* | 22.0
Cc1cccn2c(=O)nc(SCC(=O)N3N=C(c4cccs4)CC3c3ccc(F)cc3)nc12 (stereo not drawn) | 50.6* | . | . | 66.7* | 12.8 | 24.6 | 50.6* | 70.5*
CC(C)C(NS(=O)(=O)c1ccc2c(c1)C(C)(C)C(=O)N2C)C(=O)NCc1ccccc1Cl (stereo not drawn) | 15.3 | -7.8 | 2.8 | -0.2 | 8.2 | 1.2 | . | .
COC(=O)c1ccc(-n2c(C)cc(C(=O)CCl)c2C)cc1 | 93.9* | 52.2 | 4.5 | 52.2 | -31.5 | -50.4 | 61.7* | 58.1*
O=C(COC(=O)c1cc[n+]([O-])cc1)Nc1ccc([N+](=O)[O-])cc1C(F)(F)F | 28.0 | . | . | . | . | . | . | .
CCCCOC(=O)NS(=O)(=O)c1sc(CC(C)C)cc1-c1ccc(Cn2c(CC)nc3c(C)cc(C)nc32)cc1 | 89.4* | 99.8* | -6.8 | . | . | . | 40.0 | 71.8*
N#CC[n+]1cc(-c2ccc(Cl)cc2)n2c1CCC2 | 15.3 | 3.8 | -1.8 | -5.7 | 3.2 | -1.7 | . | .
COc1cc(C(=O)O/N=C(\N)c2ccc([N+](=O)[O-])cc2)cc(OC)c1OC | 75.0* | -3.3 | 11.4 | 13.5 | 14.3 | -2.6 | 35.5 | 95.0*
N/C(Cc1ccccc1)=N\OC(=O)c1cccc2ccccc12 | 98.2* | 2.4 | -1.6 | 43.9 | 103.9* | 4.3 | 67.2* | 56.7*
O=C(Nc1ccccc1[N+](=O)[O-])c1cc2ccccc2nc1Cl | 63.6* | . | -7.9 | -10.0 | -9.6 | 9.7 | -25.9 | .
COC(=O)c1c(NC(=O)COC(=O)c2ccccc2O)sc2c1CCCCC2 | 30.1 | 7.9 | 2.2 | 2.2 | 11.9 | 1.5 | . | .
CN(C(=O)COc1ccccc1C(=O)NCCOc1ccccc1)c1ccccc1 | 84.6* | 48.7 | 37.3 | -33.0 | -6.7 | -1.5 | 95.5* | 40.5*
CCC1Oc2ccc(C)cc2N(CC(=O)N(Cc2ccc(C)o2)C2CC(C)(C)NC(C)(C)C2)C1=O (stereo not drawn) | 42.0 | -7.4 | -1.2 | 15.0 | -35.4 | 5.1 | . | .
SMILES | Mdm2 MdmX PPI | CSC inhib | Beta apoptosis | T cruzi inh | Calb FLC | SKKanGAS inh | Mdm2-MdmX conf | FLuc counter
CCOc1cc2[nH]c(=S)n(CCc3ccc(OC)c(OC)c3)c(=O)c2cc1OCC | 82.9* | 16.8 | 55.5 | -51.6 | -3.3 | 26.3 | -8.2 | .
N=c1c2c(-c3ccccc3)c(-c3ccccc3)n(Cc3ccccc3)c2ncn1CCO | 72.8* | 7.7 | 8.4 | 57.3* | 96.6* | -6.3 | 65.3* | 40.2*
Oc1ccc(/C=N/Nc2nc(N3CCCCCC3)nc(N3CCCCCC3)n2)c(O)c1 | 66.0* | . | 1.8 | 42.7 | -15.9 | 111.5* | -12.6 | .
COc1ccc(CN2CCC(C(=O)c3ccc(Cl)cc3)CC2)cc1 | 20.0 | -6.5 | -7.4 | 35.6 | 6.4 | 0.8 | . | .
CC(=O)c1ccc(NC(=O)COC(=O)c2c3c(nc4ccccc24)/C(=C\c2cccs2)CCC3)cc1 | 65.9* | 116.6* | 2.8 | 43.0 | -5.0 | 21.5 | 35.0 | .
O=C(O)c1ccc(N2C(=O)c3[nH]nc(-c4ccccc4)c3C2c2ccccc2)cc1 (stereo not drawn) | 8.5 | -1.9 | -1.4 | -3.1 | 6.5 | -1.9 | . | .
COc1cc(NS(=O)(=O)c2ccc(NC(=O)Cc3ccccc3)cc2)nc(OC)n1 | -3.4 | . | -8.0 | -1.5 | -3.4 | 14.5 | . | .
c1ccc(C2CC(c3ccccc3)C(c3ccccc3)N2)cc1 (stereo not drawn) | 12.4 | 10.0 | 2.7 | 16.4 | -66.3 | 19.7 | . | .
Cn1c(=O)n(C)c2cc(NC(=O)COc3ccc(F)cc3)ccc21 | -4.6 | 1.7 | 1.3 | 3.5 | 0.7 | -1.7 | . | .
CN1C(=O)/C(=C/c2cn(CC(=O)N3CCCCC3)c3ccccc23)c2ccccc21 | 52.4* | -1.9 | -0.2 | 17.9 | 12.3 | 24.8 | 32.2 | .
COc1ccc(NS(=O)(=O)c2ccc(N3CCCCC3)c(NC(=O)C(C)NC(N)=O)c2)cc1 (stereo not drawn) | -27.6 | -6.4 | -1.5 | . | . | . | . | .
Clc1ccc(-c2c[n+](Cc3ccc(Cl)cc3Cl)c3n2CCCCC3)cc1 | 37.8 | 9.0 | 51.6 | 14.9 | 0.8 | 4.6 | . | .
CCSC1(SCC)N=C(N)C2(C#N)C(c3ccc(OC)c(OC)c3OC)C12C#N (stereo not drawn) | 68.5* | -5.7 | -6.0 | 2.2 | 1.2 | -9.6 | 49.8* | 17.4
COc1cccc(CNC(=O)C2CCC(CNc3nc(=S)[nH]c4ccccc34)CC2)c1 (stereo not drawn) | 61.1* | 27.5 | 0.9 | 12.2 | -0.2 | 3.0 | -1.8 | .
